Only some compounds are listed: those with a hit (about 2.9% of all), similar ones and a draw of the others.
SIRT5 inh: sirtuin-5 (human) deacylase inhibition | Q9NXA8 | Purified SirT5, succinyl-peptide AMC, trypsin-coupled fluorescence | inhibition, % at 15 µM | 330,000 compounds, 1.1% hits; in the data active = inhibition above about 15%
Target sequence (Q9NXA8 whole entry, looked up): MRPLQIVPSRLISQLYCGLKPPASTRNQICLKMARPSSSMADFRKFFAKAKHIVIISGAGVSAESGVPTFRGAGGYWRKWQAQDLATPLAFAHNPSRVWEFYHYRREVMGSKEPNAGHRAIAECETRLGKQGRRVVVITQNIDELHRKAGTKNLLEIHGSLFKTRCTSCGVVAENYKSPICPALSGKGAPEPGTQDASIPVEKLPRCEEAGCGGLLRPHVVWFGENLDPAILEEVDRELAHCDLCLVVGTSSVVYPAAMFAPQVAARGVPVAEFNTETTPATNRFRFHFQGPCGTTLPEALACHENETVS
DENV2 CPE: DENV2-induced cell death inhibition; AID 651640; DENV2-infected cells, cytopathic effect rescue, plate reader; CPE inhibition, % at 9.99 µM; 350,000 compounds, 1.7% hits; in the data active = CPE inhibition above about 20%, passing the limit was not always enough; tested in BHK-21 cells;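 also: 0% = median of neutral control wells and 100% = median of positive control wells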
E-selectin induc: induces E-selectin expression in human endothelial cells. HUVEC E-selectin immunofluorescence imaging; normalized: neutral wells 0, TNF-alpha wells 100. activation, % at 7.58 µM. 260,000 compounds, 0.37% hits. AID 686992;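 active = mean E-selectin-positive cell signal at least 10% of the positive control, reached in at least 60% of replicates, without over 20% cell loss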
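System: HUVEC / Compound: single concentration / Signal: immunofluorescence imaging / Read-out: percent E-selectin-positive cells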
Active calls of the source: *; ? = inconclusive; . = not tested or not shown.

SMILES	SIRT5 inh	DENV2 CPE	E-selectin induc
CCOC(=O)NC(=O)CSc1ccc(C)cc1C	-3	-5	8
NC(=S)c1cc2cc(Cl)ccc2oc1=O	-2	2	0
COc1ccc2[nH]c(C(=O)NCc3ccccc3)cc2c1	0	-1	.
CO[C@H]1CN(C)C(=O)c2cccc(C#N)c2OC[C@H]2O[C@@H](CC[C@@H]2OC)CCN(C)C(=O)[C@H]1C	-2	-1	0
COc1ccc2c3c([nH]c2c1)[C@@H](CO)N(C)CC31CN(C(=O)C2CC2)C1	0	2	1
CCn1c(SCC(=O)NNC(=O)Cc2ccccc2)nnc1-c1ccncc1	-2	-4	0
C[C@H](CO)N1C[C@H](C)[C@@H](CN(C)C(=O)Nc2ccc(C(F)(F)F)cc2)Oc2ncc(-c3cccnc3)cc2C1=O	-5	30*	0
C(=C\c1ccccc1)/CN1CCN(Cc2ccc3c(c2)OCO3)CC1	-2	-1	.
CN(C)CC(=O)N1[C@H](CO)[C@H](c2ccc(C#CC3CC3)cc2)[C@@H]1C#N	1	3	0
NS(=O)(=O)c1ccc(CCNC(=O)c2ccncc2)cc1	-6	9	.
CC(C)CC1NC(=O)c2ccc(Cl)cc2-n2c1nc1cc(F)ccc1c2=O (stereo not drawn)	.	.	0
O=C(CCN1C(=O)/C(=C\c2cccs2)SC1=S)Nc1ccc(C(=O)O)cc1	4	-2	1
COc1ccccc1OCCCCN1CCCCC1	-4	1	0
C[C@@H]1CN([C@@H](C)CO)C(=O)c2cc(NC(=O)Nc3ccc4c(c3)OCO4)ccc2O[C@@H](C)CCCCO[C@@H]1CN(C)S(=O)(=O)c1ccccc1	2	11	0
C[C@@H]1CCCCO[C@@H](CN(C)C(=O)Nc2ccc(C(F)(F)F)cc2)[C@H](C)CN([C@H](C)CO)C(=O)c2cc(NS(=O)(=O)c3ccc(F)cc3)ccc2O1	0	69*	.
O=C(CC1S/C(=N/N=C/c2c[nH]c3ccccc23)NC1=O)Nc1ccccc1 (stereo not drawn)	-1	20*	0
N#C[C@@H]1[C@@H](c2ccc(C#Cc3cccnc3)cc2)[C@@H](CO)N1C(=O)C1CCCCC1	1	-13	0
Cc1ccc(NC(=O)CSc2nnc(N)s2)cc1S(=O)(=O)N1CCOCC1	-2	-9	.
O=C(COC(=O)c1ccc(Cl)nc1)Nc1ccc(N2CCCCC2)cc1	-2	62*	0
CC(=O)c1ccc(-n2nncc2C(C)(C)C)cc1	-3	-3	.
COc1ccc(S(=O)(=O)Nc2ccc3c(c2)C(=O)N([C@H](C)CO)C[C@@H](C)[C@@H](CN(C)Cc2ccc4c(c2)OCO4)OCCCC[C@@H](C)O3)cc1	5	21*	0
Cc1ccc(-c2nnn(CC(=O)N(Cc3ccccc3)C(C(=O)NC(C)(C)C)c3ccncc3)n2)o1 (stereo not drawn)	0	1	.
O=C(C[C@H]1CC[C@@H](NS(=O)(=O)c2ccccc2)[C@H](CO)O1)N1CCc2ccccc2C1	1	6	0
CC(Sc1nc2ncc(Cl)cc2[nH]1)C(=O)c1c(N)n(C)c(=O)n(C)c1=O (stereo not drawn)	-2	-7	.
C[C@H](NC(=O)C1CCN(S(=O)(=O)c2ccccc2)CC1)C(=O)NCc1cccnc1	2	37*	0
SMILES	SIRT5 inh	DENV2 CPE	E-selectin induc
C=CCOC(=O)C1=C(C)NC(=O)NC1c1ccc(N(C)C)cc1 (stereo not drawn)	3	-3	.
O=[N+]([O-])c1ccccc1S(=O)c1ccccc1[N+](=O)[O-]	-6	32*	0
C[C@H]1CN([C@@H](C)CO)C(=O)c2c(c3ccccc3n2C)-c2ccccc2CO[C@@H]1CN(C)Cc1cccc2c1OCCCO2	19*	13	.
Cc1ccc(S(=O)(=O)N(C)C[C@H]2Oc3ncc(C#CC4(O)CCCC4)cc3C(=O)N([C@H](C)CO)C[C@H]2C)cc1	1	21*	0
Cc1ccc2cc(CN(Cc3ccccc3)Cc3nnnn3C3CCCC3)c(=O)[nH]c2c1	-2	3	.
CN(C)CC(=O)N1[C@H](C#N)[C@H](c2ccc(C#CC3CCCC3)cc2)[C@@H]1CO	5	31*	0
COc1ccc(S(=O)(=O)Nc2ccc3c(c2)C(=O)N([C@@H](C)CO)C[C@@H](C)[C@@H](CN(C)S(=O)(=O)c2ccc(F)cc2)OCCCC[C@@H](C)O3)cc1	11	2	0
Cc1ccc(-c2nc(N3CCN(C)CC3)c3ccccc3n2)cc1	6	25*	3
CC(C)NC(=O)N1CC[C@H]2[C@@H]1c1cc(Br)ccc1N(C)[C@H]2CO	1	?	0
COc1cccc(NC(=S)NCc2ccc3c(c2)cc(C)n3C)c1	0	-6	0
O=C(O)CC(NC(=O)C12CC3CC(CC(C3)C1)C2)c1ccc(OC2CCCC2)cc1 (stereo not drawn)	0	22*	.
COc1ccc(CN(C)C[C@H]2Oc3ccc(NC(=O)Nc4ccc(OC)cc4)cc3C(=O)N([C@H](C)CO)C[C@H]2C)cc1	-3	-9	0
C/C(=N/NC(=O)c1ccc(C)s1)c1cccc(NC(=O)c2ccoc2C)c1	17*	2	0
Cc1ccc(S(=O)(=O)N(C)C[C@H]2Oc3ccc(NC(=O)c4ccncc4)cc3C(=O)N([C@@H](C)CO)C[C@@H]2C)cc1	-4	?	1
CN(C)C(=O)C[C@@H]1C=C[C@@H](NC(=O)NC2CCCCC2)[C@H](CO)O1	2	73*	1
COc1ccc(NC(=O)Nc2cccc3c2O[C@@H](CN(C)S(=O)(=O)c2ccc(OC)cc2)[C@@H](C)CN([C@@H](C)CO)C3=O)cc1	2	0	0
COc1cc(CN2CCN(C(=O)c3cccc4ccccc34)CC2)cc(OC)c1OC	-7	0	.
C[C@H]1CN([C@@H](C)CO)C(=O)c2cccc(NC(=O)Nc3ccc(C(F)(F)F)cc3)c2O[C@H]1CN(C)Cc1ccc(-c2ccccc2)cc1	2	3	0
CCN(CC)S(=O)(=O)c1ccc2[nH]c(=O)cc(C(=O)Nc3cccc(C(C)=O)c3)c2c1	0	5	.
Cc1ccc(NC(=O)c2ccccc2[N+](=O)[O-])nc1	0	4	.
C[C@H]1CN([C@@H](C)CO)C(=O)Cc2cc(NS(=O)(=O)c3ccccc3)ccc2O[C@@H]1CN(C)Cc1ccc(Cl)c(Cl)c1	0	-7	6
NC(=O)c1ccccc1OCC(=O)c1ccc(Cl)cc1	0	.	2
CC(=O)c1sc(NC(=O)c2oc3ccc(F)cc3c2C)nc1C	1	21*	.
Cc1cccc(-c2ccc([C@@H]3[C@H](CO)N4CCCCN(S(=O)(=O)c5cccc(C)c5)C[C@@H]34)cc2)c1	4	23*	-1
CCOc1ccc(Nc2nc(Cc3nnc(SCC(=O)c4ccc(C)c(C)c4)o3)cs2)cc1	1	-2	.
COc1ccc(-c2ccc([C@H]3[C@H]4CN(CC5CCOCC5)CCCCN4[C@H]3CO)cc2)cc1	0	0	0
N#C/C(=C(/O)c1cccs1)c1nnc2n1CCCCC2	5	15	.
C[C@H]1CN([C@@H](C)CO)S(=O)(=O)c2ccc(C#Cc3ccccc3)cc2O[C@H]1CN(C)C(=O)C1CC1	4	7	0
COc1ccc(NC(=O)CN(C)CC(=O)Nc2cccc(F)c2)cc1Cl	0	-10	0
O=C(NC(=S)N1CCCc2ccccc21)c1ccco1	22*	5	-1
